Like-named read-outs stand apart in the source and are kept apart here.
Experiments:
[1] = biological target: T1, InhA (Mycobacterium tuberculosis, UniProt P9WGR1); experiment: Progress curve analysis of InhA inhibition; format: biochemical; conditions: for kon, overall: (k5+k6)/Ki^app; for k5: EI to EI*; for k6: EI* to EI; for tR: residence time from progress curve analysis
[2] = biological target: T1, InhA; experiment: [32P]-NAD+ direct dissociation kinetics; format: binding; conditions: 32P-NAD+ direct dissociation method
Procedure, shortened: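 InhA expressed in E. coli BL21(DE3) pLysS and purified by Ni2+-NTA and size exclusion. Ternary complex formed with 15 μM InhA, 20 μM NAD+ plus [32P]-NAD+, and 200 μM inhibitor in 30 mM PIPES pH 6.8, 150 mM NaCl, 1 mM EDTA. Spin column removed free ligand; rapid dilution into buffer started dissociation. Timed aliquots ultrafiltered (10 kDa). Run at 20 °C, or 25 °C for two compounds. kon,overall from koff via Equation 5.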

[3] = system: M. tuberculosis; experiment: MIC determination, microplate Alamar Blue assay; format: cell-based; conditions: 37 °C, 6 days + 24 h
[4] = biological target: T1, InhA; experiment: Second-harmonic generation; format: binding; conditions: 10 μM compound
[5] = 20 °C, calculated from Ki^app, Ki^*app, k6
[6] = read-out: Ki^*app, 20 °C, final EI* complex
[7] = read-out: Ki^app, 20 °C, initial EI complex

T1 sequence (P9WGR1 whole entry, looked up): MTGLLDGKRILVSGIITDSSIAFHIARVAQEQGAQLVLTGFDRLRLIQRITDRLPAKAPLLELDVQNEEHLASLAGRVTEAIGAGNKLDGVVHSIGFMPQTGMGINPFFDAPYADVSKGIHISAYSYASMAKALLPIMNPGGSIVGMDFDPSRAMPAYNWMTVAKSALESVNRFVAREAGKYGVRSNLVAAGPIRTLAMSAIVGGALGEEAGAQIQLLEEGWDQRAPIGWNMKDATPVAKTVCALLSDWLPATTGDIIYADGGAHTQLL

| SMILES | kon, overall ([1]; 20 °C) | k5 [1, 5] | k6 ([1]; 20 °C) | tR ([1]; 20 °C) | Ki [1, 6] | Ki [1, 7] | tR direct dissociation ([2]; 20 °C) | MIC [3] | Ki ([1]; Ki^*app, 20 °C, final EI* complex) | Ki ([1]; Ki^app, 20 °C, initial EI complex) | kon ([1]; read-out: kon, overall) | time course of SHG conformational change ([4]; 30-min time course) | increase in SHG intensity ([4]; 30 min after addition, His-tagged InhA, N = 4, mean ± SE) | k5 ([1]; 25 °C, calculated) | k6 ([1]; 25 °C) | tR ([1]; 25 °C) | tR direct dissociation ([2]; 25 °C) |
| --- | --- | --- | --- | --- | --- | --- | --- | --- | --- | --- | --- | --- | --- | --- | --- | --- | --- |
| CCCCCCc1ccc(Oc2ccccc2C)c(O)c1 [PT70] | 20000 M⁻¹ s⁻¹ | 0.23 min⁻¹ | 0.036 ± 0.010 min⁻¹ | 30 ± 7 min | 0.029 ± 0.004 µM | 0.21 ± 0.034 µM | 40 ± 4 min | 3.13 mg/L | – | – | – | – | – | – | – | – | – |
| CCCCCCc1ccc(Oc2ccccc2Cl)c(O)c1 [PT91] | 41700 M⁻¹ s⁻¹ | 0.12 min⁻¹ | 0.013 ± 0.005 min⁻¹ | 90 ± 37 min | 0.005 ± 0.002 µM | 0.052 ± 0.025 µM | 148 ± 13 min | 1.56 mg/L | – | – | – | – | – | – | – | – | – |
| CCCCCCc1ccc(Oc2ccccc2F)c(O)c1 [PT113] | – | 0.18 min⁻¹ | 0.026 ± 0.004 min⁻¹ | 38 ± 5 min | – | – | 31 ± 5 min | – | 0.027 ± 0.001 µM | 0.22 ± 0.006 µM | 16000 M⁻¹ s⁻¹ | – | – | – | – | – | – |
| CCCCCCc1ccc(Oc2ccccc2C#N)c(O)c1 [PT119] | 8330 M⁻¹ s⁻¹ | 5.0 min⁻¹ | 0.020 ± 0.0040 min⁻¹ | 50 ± 0.4 min | 0.04 ± 0.001 µM | 10 ± 2 µM | 47 ± 4 min | 2.5 mg/L | – | – | – | require a longer time to reach a plateau compared to PT155 | 13.1± 0.8% | – | – | – | – |
| Cc1ccccc1Oc1ccc(Cn2cc(-c3ccccc3)nn2)cc1O [PT163] | – | – | – | – | – | – | – | – | – | – | – | – | – | 3.20 min⁻¹ | 0.0092 ± 0.002 min⁻¹ | 113 ± 28 min | 114 ± 18 min |

Source: publication PMC5357606 (Journal of the American Chemical Society, 2017)
